Experimental data collected from several papers.
Target: Cyclin-G-associated kinase (GAK, Homo sapiens, UniProt O14976)
One construct used (O14976 1-1311): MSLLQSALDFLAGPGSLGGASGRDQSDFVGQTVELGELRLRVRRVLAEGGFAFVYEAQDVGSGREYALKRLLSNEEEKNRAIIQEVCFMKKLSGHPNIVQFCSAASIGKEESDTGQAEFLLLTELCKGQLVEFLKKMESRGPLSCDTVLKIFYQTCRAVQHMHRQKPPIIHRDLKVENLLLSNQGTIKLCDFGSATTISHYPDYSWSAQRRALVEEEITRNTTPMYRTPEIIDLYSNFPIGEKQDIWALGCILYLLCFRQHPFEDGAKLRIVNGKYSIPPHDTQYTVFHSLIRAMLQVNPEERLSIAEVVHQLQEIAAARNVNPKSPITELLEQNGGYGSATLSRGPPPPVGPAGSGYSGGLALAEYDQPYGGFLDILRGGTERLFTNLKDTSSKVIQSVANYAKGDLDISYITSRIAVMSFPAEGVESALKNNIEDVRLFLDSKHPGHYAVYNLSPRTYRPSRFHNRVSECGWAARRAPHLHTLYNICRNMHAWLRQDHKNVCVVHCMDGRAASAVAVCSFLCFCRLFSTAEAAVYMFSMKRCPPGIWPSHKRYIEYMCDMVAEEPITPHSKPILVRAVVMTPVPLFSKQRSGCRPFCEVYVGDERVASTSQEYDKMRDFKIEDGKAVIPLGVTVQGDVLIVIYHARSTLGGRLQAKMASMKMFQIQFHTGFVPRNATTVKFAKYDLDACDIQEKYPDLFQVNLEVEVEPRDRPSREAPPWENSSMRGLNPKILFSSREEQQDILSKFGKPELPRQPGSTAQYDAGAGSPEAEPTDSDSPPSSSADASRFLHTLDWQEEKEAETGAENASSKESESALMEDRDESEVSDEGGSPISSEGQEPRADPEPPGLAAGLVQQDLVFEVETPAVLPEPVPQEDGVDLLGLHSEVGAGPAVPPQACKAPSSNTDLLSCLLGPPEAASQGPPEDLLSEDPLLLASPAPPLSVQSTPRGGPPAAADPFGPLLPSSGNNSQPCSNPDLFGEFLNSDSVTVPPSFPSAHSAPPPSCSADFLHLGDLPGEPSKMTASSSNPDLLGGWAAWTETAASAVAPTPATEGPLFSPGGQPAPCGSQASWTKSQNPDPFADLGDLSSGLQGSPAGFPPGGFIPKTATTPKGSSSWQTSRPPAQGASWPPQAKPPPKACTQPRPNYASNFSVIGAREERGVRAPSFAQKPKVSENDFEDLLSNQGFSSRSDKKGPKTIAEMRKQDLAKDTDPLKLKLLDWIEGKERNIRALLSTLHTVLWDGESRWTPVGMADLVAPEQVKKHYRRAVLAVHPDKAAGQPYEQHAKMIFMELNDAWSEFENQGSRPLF

| Structure (SMILES) | test | conditions | remaining binding [%] |
| --- | --- | --- | --- |
| Nc1ncc2c(n1)-c1c([nH]c3ccc(C#CC4CC4)cc13)CCCC2 | binding, competition with immobilised ligand | 1 µM | 88 |
| CN(C)c1ncc(F)c(-c2cnn3ncccc23)n1 | binding | 1 µM | 100 |
| Cn1nc(C(=O)NCc2ccc(C(=O)O)cc2)cc1-c1ccc2[nH]ccc2c1 | cell-free assay, competition with immobilised ligand | 0.1 µM | 90 |
| CCN1CCN(Cc2ccc(C(=O)Nc3ccc(C)c(Oc4ccc5c(c4)CC(=O)N5)c3)cc2C(F)(F)F)CC1 | binding, competition with immobilised ligand | 1 µM | 100 |
| CCS(=O)(=O)c1cc2cc(C[C@](O)(CC(C)(C)c3ccc(F)cc3C(N)=O)C(F)(F)F)[nH]c2cn1 | cell-free assay, competition with immobilised ligand | 1 µM | 100 |
| Cc1cnn2ncc(-c3ccnc(N(C)C)n3)c2c1 | binding | 1 µM | 52 |
| C[C@H](c1ccc(F)cc1)N(Cc1cccc(C(=O)O)c1)C(=O)c1cnc2ccccc2c1 | cell-free assay, competition with immobilised ligand | 1 µM | 98 |
| COc1ccnn2ncc(-c3ccnc(N(C)C)n3)c12 | binding | 1 µM | 73 |
| O=C(NCCCN1CCOCC1)c1ccc(Nc2ncc(Cl)c(-c3ccc(Cl)s3)n2)cc1 | binding, competition with immobilised ligand | 1 µM | 15 |
| CN(C)c1nccc(-c2cnn3ncccc23)n1 | binding | 1 µM | 82 |
| O=C(Nc1c[nH]nc1C(=O)NC1CCNCC1)c1cc(F)cc(F)c1 | binding, competition with immobilised ligand | 1 µM | 90 |
| CC1CCCN1c1nccc(-c2cnn3ncccc23)n1 (stereo not shown) | binding | 1 µM | 94 |
| O=C(c1ccc(Nc2nccc(-c3cc4ccccc4s3)n2)cc1)N1CCC(N2CCCC2)CC1 | binding, competition with immobilised ligand | 1 µM | 34 |
| N#CC1(c2ccccn2)CCN(Cc2cc(C(=O)N3CCCC3)c(=O)n3ccccc23)CC1 | cell-free assay, competition with immobilised ligand | 1 µM | 100 |
| C=CC(=O)N1CCC(C(=O)NCC(=O)N2CCN(c3nc(-c4cnc(N)nc4C(F)F)nc(N4CCOCC4)n3)CC2)CC1 | binding, competition with immobilised ligand | 1 µM | 100 |
| CNC(=O)[C@@H]1CC[C@@H](n2c(-c3ccc4cnccc4c3)nc3ccc(C(=O)NCc4cccc(C(N)=O)c4)cc32)C1 | binding, competition with immobilised ligand | 1 µM | 100 |
| Cc1cc(C)c(-n2ccn3nc(-c4cccnc4)cc23)cc1NC(=O)c1cc(C#N)cc(S(F)(F)(F)(F)F)c1 | cell-free assay, competition with immobilised ligand | 0.1 µM | 83.3 |
| N[C@H]1CCN(c2nccc(-c3cnn4ncccc34)n2)C1 | binding | 1 µM | 80 |
| CC(=O)N1CCC(c2ccc(C(=O)NC3=NCCN3)cc2C(F)(F)F)CC1 | cell-free assay, competition with immobilised ligand | 1 µM | 97 |
| O=C(NCCCN1CCOCC1)c1ccc(Nc2nccc(-c3cc4ccccc4s3)n2)cc1 | binding, competition with immobilised ligand | 1 µM | 21 |
| C[C@@H]1CN(c2cc(-c3nn(C)c4ccc(OC5(C)CC5)cc34)ncn2)C[C@H](C)O1 | cell-free assay, competition with immobilised ligand | 1 µM | 86 |
| C[C@H]1CCN(c2nccc(-c3cnn4ncccc34)n2)C1 | binding | 1 µM | 28 |
